Test results reported in ChEMBL document CHEMBL4325869, “1,2,3,4-Tetrahydroisoquinoline/2H-chromen-2-one conjugates as nanomolar P-glycoprotein inhibitors: Molecular determinants for affinity and selectivity over multidrug resistance associated protein 1” (Eur J Med Chem, 2019).

Assays:
[1] = molecular target: T1, ATP-dependent translocase ABCB1 (Homo sapiens, UniProt P08183); experiment: Inhibition of MDR1 (unknown origin) expressed in MDCK cells assessed as reduction in calcein-AM efflux preincubated for 30 mins followed by calcein-AM addition measured after 30 mins by spectrofluorimetric method; assay type: cell-based
T1 sequence (P08183 whole entry): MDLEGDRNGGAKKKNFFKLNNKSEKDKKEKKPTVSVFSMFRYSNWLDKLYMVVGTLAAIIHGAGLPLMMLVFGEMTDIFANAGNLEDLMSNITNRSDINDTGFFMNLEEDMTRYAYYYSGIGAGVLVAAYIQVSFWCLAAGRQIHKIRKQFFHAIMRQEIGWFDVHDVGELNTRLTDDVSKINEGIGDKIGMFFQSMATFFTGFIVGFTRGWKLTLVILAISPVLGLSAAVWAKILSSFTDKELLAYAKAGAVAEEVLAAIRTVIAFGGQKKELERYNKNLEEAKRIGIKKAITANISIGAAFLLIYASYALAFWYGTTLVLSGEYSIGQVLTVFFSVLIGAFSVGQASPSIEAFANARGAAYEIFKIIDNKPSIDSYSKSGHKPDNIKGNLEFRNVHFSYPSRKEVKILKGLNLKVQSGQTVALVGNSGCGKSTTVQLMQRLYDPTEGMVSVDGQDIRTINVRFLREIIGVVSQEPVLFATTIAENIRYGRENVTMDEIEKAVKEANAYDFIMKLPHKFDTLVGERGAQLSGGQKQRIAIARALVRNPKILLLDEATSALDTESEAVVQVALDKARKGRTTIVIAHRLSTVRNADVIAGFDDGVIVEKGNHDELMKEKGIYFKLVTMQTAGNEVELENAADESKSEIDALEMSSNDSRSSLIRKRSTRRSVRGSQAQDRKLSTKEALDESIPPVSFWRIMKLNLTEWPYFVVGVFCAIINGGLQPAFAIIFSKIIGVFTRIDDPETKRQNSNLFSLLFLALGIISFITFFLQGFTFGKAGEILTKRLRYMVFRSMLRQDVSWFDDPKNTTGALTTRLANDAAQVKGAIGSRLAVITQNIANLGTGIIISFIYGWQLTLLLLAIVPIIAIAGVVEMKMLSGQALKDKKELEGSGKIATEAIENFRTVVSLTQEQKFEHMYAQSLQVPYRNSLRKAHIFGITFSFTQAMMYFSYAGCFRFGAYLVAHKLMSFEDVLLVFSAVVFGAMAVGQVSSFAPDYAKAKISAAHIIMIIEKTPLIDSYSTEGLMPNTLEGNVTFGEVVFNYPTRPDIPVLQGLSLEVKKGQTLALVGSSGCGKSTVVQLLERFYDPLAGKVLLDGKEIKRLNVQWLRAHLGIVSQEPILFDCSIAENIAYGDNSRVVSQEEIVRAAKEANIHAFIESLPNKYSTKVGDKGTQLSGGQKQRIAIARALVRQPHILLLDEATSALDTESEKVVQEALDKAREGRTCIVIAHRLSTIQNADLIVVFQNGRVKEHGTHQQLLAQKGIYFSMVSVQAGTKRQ

[2] = molecular target: T1, ATP-dependent translocase ABCB1; experiment: Inhibition of MDR1 (unknown origin) expressed in MDCK cells assessed as potentiation of doxorubicin-induced cytotoxicity preincubated for 24 hrs followed by doxorubicin addition measured after 72 hrs by MTT assay; assay type: cell-based
Summary of the method: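 MDCK-MDR1 cells were seeded at 10,000/well, and compound was added at 0.1, 1 and 10 µM on day 2. On day 3 the medium was replaced with compound plus 10 µM doxorubicin. The 72 h run ended with MTT (0.5 mg/mL, 3 h, 37 °C) and DMSO solubilization, read at 570/630 nm. Growth is % of drug-free control, compared against doxorubicin alone by one-way ANOVA with Bonferroni post-hoc.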

MDCK = experiment: Cytotoxicity against MDCK cells expressing MDR1 assessed as reduction in cell viability at 10 uM after 72 hrs by MTT assay; assay type: ADME, cell-based, Canis lupus familiaris; conditions: dog
Summary of the method: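 MDCK-MDR1 cells (DMEM high glucose, 10% FBS, 37 °C, 5% CO2) were seeded at 10,000/well. Compound was added at 0.1, 1 and 10 µM the next day. On day 3 the medium was replaced with compound alone, and the 72 h run ended with MTT (0.5 mg/mL, 3 h, 37 °C). Formazan was dissolved in DMSO and read at 570/630 nm. Viability is % of untreated control with solvent controls, from 2-3 independent experiments in triplicate.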

Compound `COc1cc2c(cc1OC)CN(CCOc1ccc3c(C)c(C)c(=O)oc3c1)CC2` has an IC50 [1] of 0.38 µM.

In the case of `COc1cc2c(cc1OC)CN(CCCCCOc1ccc3c(c1)oc(=O)c1ccccc13)CC2`, the IC50 [1] is reported as 0.33 µM.

Compound `COc1cc2c(cc1OC)CN(Cc1ccccc1COc1ccc3c(C)c(C)c(=O)oc3c1)CC2` has an IC50 [1] of 0.16 µM.

In the case of `COc1cc2c(cc1OC)CN(Cc1cccc(COc3ccc4ccc(=O)oc4c3)c1)CC2`, the IC50 [1] is reported as 0.77 µM.

With `COc1cc2c(cc1OC)CN(CCCCCOc1ccc3c(C)c(C)c(=O)oc3c1)CC2` the “inhibition (INH)” value [2] was “Dose-dependent effect”, the IC50 [1] was 0.07 µM and the Activity (MDCK) was “Non-Toxic”.

Work on `COc1cc2c(cc1OC)CN(Cc1ccc(COc3ccc4c(C)c(C)c(=O)oc4c3)cc1)CC2` yielded an IC50 [1] of 0.19 µM.

`COc1cc2c(cc1OC)CN(CCCOc1ccc3c(C)c(C)c(=O)oc3c1)CC2` showed an IC50 [1] of 0.19 µM.

In the case of `COc1cc2c(cc1OC)CN(CCCCCOc1ccc3c(C)c(Br)c(=O)oc3c1)CC2`, the “inhibition (INH)” value [2] is reported as “Dose-dependent effect”, the IC50 [1] is reported as 0.28 µM and the Activity (MDCK) is reported as “Non-Toxic”.

`COc1cc2c(cc1OC)CN(Cc1cccc(COc3ccc4c(C)c(C)c(=O)oc4c3)c1)CC2` showed an IC50 [1] of 0.16 µM.

`COc1cc2c(cc1OC)CN(CCCCCOc1ccc3cc(-c4ccccc4)c(=O)oc3c1)CC2` was tested, and the “inhibition (INH)” value [2] was “Dose-dependent effect”, the IC50 [1] was 0.39 µM and the Activity (MDCK) was “Non-Toxic”.

With `COc1cc2c(cc1OC)CN(CCCCOc1ccc3c(C)c(Cl)c(=O)oc3c1)CC2` the IC50 [1] was 0.56 µM.

With `COc1cc2c(cc1OC)CN(CCCCCCOc1ccc3c(C)c(C)c(=O)oc3c1)CC2` the IC50 [1] was 0.22 µM.

`COc1cc2c(cc1OC)CN(CCCCCOc1ccc3c(C)c(-c4ccccc4)c(=O)oc3c1)CC2` was tested, and the “inhibition (INH)” value [2] was “Dose-dependent effect”, the IC50 [1] was 0.22 µM and the Activity (MDCK) was “Non-Toxic”.

Compound `Cc1c(C)c2ccc(OCCN3CCc4ccccc4C3)cc2oc1=O` has an IC50 [1] of 15 µM.

`Cc1c(C)c2ccc(OCCCCN3CCc4ccccc4C3)cc2oc1=O` gave an IC50 [1] of 0.91 µM.

`COc1cc2c(cc1OC)CN(C/C=C/COc1ccc3c(C)c(C)c(=O)oc3c1)CC2` gave an IC50 [1] of 1 µM.

`COc1cc2c(cc1OC)CN(CCCCOc1ccc3c(C)c(C)c(=O)oc3c1)CC2` gave an IC50 [1] of 0.15 µM.

`COc1cc2c(cc1OC)CN(CCCCCOc1ccc3c(C)c(Cl)c(=O)oc3c1)CC2` gave an IC50 [1] of 0.46 µM.

Compound `Cc1c(C)c2ccc(OCCCN3CCc4ccccc4C3)cc2oc1=O` has an IC50 [1] of 2.7 µM.

Work on `COc1cc2c(cc1OC)CN(CCCCOc1ccc3cc(-c4ccccc4)c(=O)oc3c1)CC2` yielded an IC50 [1] of 0.41 µM.

With `COc1cc2c(cc1OC)CN(CC/C=C1\CCCc3c(OC)cccc31)CC2` the IC50 [1] was 1.2 µM.

`Cc1c(C)c2ccc(OCCCCCN3CCc4ccccc4C3)cc2oc1=O` was tested, and the “inhibition (INH)” value [2] was “Dose-dependent effect”, the IC50 [1] was 0.55 µM and the Activity (MDCK) was “Non-Toxic”.

For `COc1cc2c(cc1OC)CN(CCc1ccc(COc3ccc4c(C)c(C)c(=O)oc4c3)cc1)CC2`, the “inhibition (INH)” value [2] was “Dose-dependent effect”, the IC50 [1] was 0.19 µM and the Activity (MDCK) was “Non-Toxic”.
